Measurements published in ChEMBL document CHEMBL1153878, “Hansch analysis of veratric acid derivatives as antimicrobial agents” (2009).
Converted amounts (≈) assume the structure as drawn. “And” between values parts separate entries of the source, which are not always exact repeats. Identical values can stand only once.

Tests used:
Assay type in all cases: functional
Staphylococcus aureus = test: Antibacterial activity against Staphylococcus aureus MTCC 1430 by serial dilution method; set-up: -logMIC: scale not given here
Summary of the method: (§1)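 Tube serial dilution in 1 ml sterile double strength nutrient broth I.P., test range […] per ml. Inoculum: […] of a saline suspension at 10⁵ cfu/ml from a fresh 24-h culture, grown in double strength nutrient broth at 37 ± 1 °C. […] Exact MIC refined by further dilution of the stock.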

Bacillus subtilis = test: Antibacterial activity against Bacillus subtilis MTCC 2423 by serial dilution method; set-up: -logMIC: unit not given here; summary of the method: as §1
Escherichia coli = test: Antibacterial activity against Escherichia coli MTCC 739 by serial dilution method; set-up: -logMIC: scale not given here; summary of the method: as §1
Candida albicans = test: Antifungal activity against Candida albicans MTCC 227 by serial dilution method; set-up: -logMIC: unit not given here
Aspergillus niger = test: Antifungal activity against Aspergillus niger MTCC 2425 by serial dilution method; set-up: -logMIC: scale not given here
[1] = Staphylococcus aureus, MTCC 1430, read-out: MIC
[2] = Bacillus subtilis, MTCC 2423, read-out: MIC
[3] = Escherichia coli, MTCC 739, read-out: MIC
[4] = Candida albicans, MTCC 227, read-out: MIC
[5] = Aspergillus niger, MTCC 2425, read-out: MIC

Structure (SMILES)	-logMIC (Staphylococcus aureus)	MIC (Staphylococcus aureus; [1])	-logMIC (Bacillus subtilis)	MIC (Bacillus subtilis; [2])	-logMIC (Escherichia coli)	MIC (Escherichia coli; [3])	-logMIC (Candida albicans)	MIC (Candida albicans; [4])	-logMIC (Aspergillus niger)	MIC (Aspergillus niger; [5])	MIC (Staphylococcus aureus)	MIC (Bacillus subtilis)	MIC (Escherichia coli)	MIC (Candida albicans)	MIC (Aspergillus niger)
COc1ccc(C(=O)N(C)C)cc1OC	1.08	17 µg/mL (≈ 81.2 µM)	1.21	13 µg/mL (≈ 62.1 µM)	1.15	15 µg/mL (≈ 71.7 µM)	1.31	10 µg/mL (≈ 47.8 µM)	1.31	10 µg/mL (≈ 47.8 µM)	–	–	–	–	–
CCCCCCOC(=O)c1ccc(OC)c(OC)c1	1.2	16.5 µg/mL (≈ 62 µM)	1.33	12.5 µg/mL (≈ 46.9 µM)	1.22	16 µg/mL (≈ 60.1 µM)	1.3	13 µg/mL (≈ 48.8 µM)	1.28	14 µg/mL (≈ 52.6 µM)	–	–	–	–	–
COc1ccc(C(=O)NCCO)cc1OC	1.04	21 µg/mL (≈ 93.2 µM)	1.18	15 µg/mL (≈ 66.6 µM)	1.08	19 µg/mL (≈ 84.4 µM)	1.29	11.5 µg/mL (≈ 51.1 µM)	1.29	11.5 µg/mL (≈ 51.1 µM)	–	–	–	–	–
COc1ccc(C(=O)OCc2ccccc2)cc1OC	1.1	21.5 µg/mL (≈ 79 µM)	1.34	12.5 µg/mL (≈ 45.9 µM)	1.18	18 µg/mL (≈ 66.1 µM)	1.3	13.5 µg/mL (≈ 49.6 µM)	1.29	14 µg/mL (≈ 51.4 µM)	–	–	–	–	–
COc1ccc(C(=O)Oc2cccc3cccnc23)cc1OC	1.45	11 µg/mL (≈ 35.6 µM)	1.53	9 µg/mL (≈ 29.1 µM)	1.56	8.5 µg/mL (≈ 27.5 µM)	1.35	13.5 µg/mL (≈ 43.6 µM)	1.34	14 µg/mL (≈ 45.3 µM)	–	–	–	–	–
CCOC(=O)c1ccc(OC)c(OC)c1	0.98	22 µg/mL (≈ 105 µM)	1.12	16 µg/mL (≈ 76.1 µM)	1.02	20 µg/mL (≈ 95.1 µM)	1.23	12 µg/mL (≈ 57.1 µM)	1.23	12 µg/mL (≈ 57.1 µM)	–	–	–	–	–
CCCOC(=O)c1ccc(OC)c(OC)c1	0.98	24 µg/mL (≈ 107 µM)	1.2	14 µg/mL (≈ 62.4 µM)	1.25	12.5 µg/mL (≈ 55.7 µM)	1.1	18 µg/mL (≈ 80.3 µM)	1.2	14 µg/mL (≈ 62.4 µM)	–	–	–	–	–
CCCCOC(=O)c1ccc(OC)c(OC)c1	1.1	19 µg/mL (≈ 79.7 µM)	1.2	15 µg/mL (≈ 63 µM)	1.1	19 µg/mL (≈ 79.7 µM)	1.2	15 µg/mL (≈ 63 µM)	1.15	17 µg/mL (≈ 71.3 µM)	–	–	–	–	–
COc1ccc(C(=O)OCC(C)C)cc1OC	1.08 and 1.1	20 µg/mL (≈ 83.9 µM)	1.23 and 1.17	14 µg/mL (≈ 58.8 µM)	1.17 and 1.1	16 µg/mL (≈ 67.1 µM)	1.25 and 1.34	13.5 µg/mL (≈ 56.7 µM)	1.28 and 1.17	12.5 µg/mL (≈ 52.5 µM)	19 µg/mL (≈ 79.7 µM)	16 µg/mL (≈ 67.1 µM)	19 µg/mL (≈ 79.7 µM)	11 µg/mL (≈ 46.2 µM)	16 µg/mL (≈ 67.1 µM)
COc1ccc(C(=O)OC(C)(C)C)cc1OC	1.08	20 µg/mL (≈ 83.9 µM)	1.2	15 µg/mL (≈ 63 µM)	1.08	20 µg/mL (≈ 83.9 µM)	1.38	10 µg/mL (≈ 42 µM)	1.3	12 µg/mL (≈ 50.4 µM)	–	–	–	–	–
CCNC(=O)c1ccc(OC)c(OC)c1	0.95	23.5 µg/mL (≈ 112 µM)	1.21	13 µg/mL (≈ 62.1 µM)	1.01	20 µg/mL (≈ 95.6 µM)	1.31	10 µg/mL (≈ 47.8 µM)	1.26	11.5 µg/mL (≈ 55 µM)	–	–	–	–	–
CCCNC(=O)c1ccc(OC)c(OC)c1	1.08	19 µg/mL (≈ 85.1 µM)	1.23	13 µg/mL (≈ 58.2 µM)	1.08	19 µg/mL (≈ 85.1 µM)	1.25	12.5 µg/mL (≈ 56 µM)	1.28	12 µg/mL (≈ 53.7 µM)	–	–	–	–	–
CCCCCCCOC(=O)c1ccc(OC)c(OC)c1	1.25	16 µg/mL (≈ 57.1 µM)	1.35	12.5 µg/mL (≈ 44.6 µM)	1.3	14 µg/mL (≈ 49.9 µM)	1.25	16 µg/mL (≈ 57.1 µM)	1.37	12 µg/mL (≈ 42.8 µM)	–	–	–	–	–
COc1ccc(C(=O)Oc2ccccc2)cc1OC	1.15	18 µg/mL (≈ 69.7 µM)	1.27	14 µg/mL (≈ 54.2 µM)	1.21	16 µg/mL (≈ 61.9 µM)	1.3	12.5 µg/mL (≈ 48.4 µM)	1.34	11.5 µg/mL (≈ 44.5 µM)	–	–	–	–	–
CNC(=O)c1ccc(OC)c(OC)c1	0.95	22 µg/mL (≈ 113 µM)	1.18	13 µg/mL (≈ 66.6 µM)	1.05	17 µg/mL (≈ 87.1 µM)	1.28	13 µg/mL (≈ 66.6 µM)	1.18	12.5 µg/mL (≈ 64 µM)	–	–	–	–	–
COc1ccc(C(=O)OCCC(C)C)cc1OC	1.1	20 µg/mL (≈ 79.3 µM)	1.31	12.5 µg/mL (≈ 49.5 µM)	1.2	16 µg/mL (≈ 63.4 µM)	1.2	16 µg/mL (≈ 63.4 µM)	1.3	12.5 µg/mL (≈ 49.5 µM)	–	–	–	–	–
COc1ccc(C(=O)OC(C)C)cc1OC	1.01	22 µg/mL (≈ 98.1 µM)	1.2	14 µg/mL (≈ 62.4 µM)	1.2	14 µg/mL (≈ 62.4 µM)	1.35	10 µg/mL (≈ 44.6 µM)	1.25	12.5 µg/mL (≈ 55.7 µM)	–	–	–	–	–
C=CCOC(=O)c1ccc(OC)c(OC)c1	1	22 µg/mL (≈ 99 µM)	1.25	12.5 µg/mL (≈ 56.2 µM)	1.1	18 µg/mL (≈ 81 µM)	1.1	18 µg/mL (≈ 81 µM)	1.2	14 µg/mL (≈ 63 µM)	–	–	–	–	–
CCCCCOC(=O)c1ccc(OC)c(OC)c1	1.1	20 µg/mL (≈ 79.3 µM)	1.31	12.5 µg/mL (≈ 49.5 µM)	1.1	20 µg/mL (≈ 79.3 µM)	1.1	20 µg/mL (≈ 79.3 µM)	1.1	20 µg/mL (≈ 79.3 µM)	–	–	–	–	–
COc1ccc(C(N)=O)cc1OC	0.9	23 µg/mL (≈ 127 µM)	1.09	15 µg/mL (≈ 82.8 µM)	0.95	20 µg/mL (≈ 110 µM)	1.25	10 µg/mL (≈ 55.2 µM)	1.2	11 µg/mL (≈ 60.7 µM)	–	–	–	–	–
O=C(O)c1cn(C2CC2)c2cc(N3CCNCC3)c(F)cc2c1=O [CIPROFLOXACIN]	3.33	–	3.33	–	3.33	–	–	–	–	–	–	–	–	–	–
OC(Cn1cncn1)(Cn1cncn1)c1ccc(F)cc1F [FLUCONAZOLE]	–	–	–	–	–	–	2.64	–	2.64	–	–	–	–	–	–
